# Measurements: ChEMBL document CHEMBL1127343, “"Glycylcyclines". 3. 9-Aminodoxycyclinecarboxamides” (1994)
# Tests used:
# Format in all cases: functional
# [1] = tested on: Staphylococcus aureus; assay: In vitro antibacterial activity was measured on gram positive bacteria Staphylococcus aureus UBMS 90-1 tet-M (ribosomal protection) cell lines
# Summary of the method: (§1)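 MIC by agar dilution on Mueller-Hinton II agar; inoculum (1–5) × 10^5 CFU/mL; antibiotic range 32–0.004 μg/mL; plates incubated 18 h at 35 °C in forced-air incubator. MIC taken as lowest concentration inhibiting growth. Tetracycline, minocycline and doxycycline run as standards in each assay.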
# [2] = tested on: Staphylococcus aureus; assay: In vitro antibacterial activity was measured on gram positive bacteria Staphylococcus aureus UBMS 90-3 sensitive cell lines; summary of the method: as §1
# [3] = tested on: Escherichia coli; assay: In vitro antibacterial activity was measured on gram negative bacteria Escherichia coli UBMS 90-5 sensitive cell lines; summary of the method: as §1
# [4] = tested on: Escherichia coli; assay: In vitro antibacterial activity was measured on gram negative bacteria Escherichia coli J3272 tet-D(efflux resistance) cell lines
# [5] = tested on: Escherichia coli; assay: In vitro antibacterial activity was measured on gram negative bacteria Escherichia coli J3272 tet-C(efflux resistance) cell lines
# [6] = tested on: Escherichia coli; assay: In vitro antibacterial activity was measured on gram negative bacteria Escherichia coli UBMS 90-4 tet-M (ribosomal protection) cell lines
# Summary of the method: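 Agar dilution MIC on Mueller-Hinton II agar. Inoculum (1–5) × 10^5 CFU/mL, drug range 32–0.004 μg/mL. Plates incubated 18 h at 35 °C in a forced-air incubator. MIC is the lowest concentration that inhibits growth. The strain panel covered tetracycline-sensitive and -resistant strains. Tetracycline, minocycline and doxycycline were run as standards in each assay.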
# [7] = tested on: Escherichia coli; assay: In vitro antibacterial activity was measured on gram negative bacteria Escherichia coli PRP-1 tet-a(efflux resistance) cell lines
# [8] = tested on: Staphylococcus aureus; assay: In vitro antibacterial activity was measured on gram positive bacteria Staphylococcus aureus smith cell lines; summary of the method: as §1
# [9] = tested on: Escherichia coli; assay: In vitro antibacterial activity was measured on gram negative bacteria Escherichia coli UBMS 88-1 tet-B(efflux resistance) cell lines
# [10] = tested on: Staphylococcus aureus; assay: In vitro antibacterial activity was measured on gram positive bacteria Staphylococcus aureus UBMS 88-7 tet-k(efflux resistance) cell lines
Compound,MIC [1] [µg/mL],MIC [2] [µg/mL],MIC [3] [µg/mL],MIC [4] [µg/mL],MIC [5] [µg/mL],MIC [6] [µg/mL],MIC [7] [µg/mL],MIC [8] [µg/mL],MIC [9] [µg/mL],MIC [10] [µg/mL]
CN[C@@H](CC(C)C)C(=O)Nc1ccc2c(c1O)C(=O)C1=C(O)[C@]3(O)C(O)=C(C(N)=O)C(=O)[C@@H](N(C)C)C3[C@@H](O)C1[C@H]2C (stereo not given in full),2,1,4,2,8,4,16,2,8,–
CC(C)C[C@H](N)C(=O)Nc1ccc2c(c1O)C(=O)C1=C(O)[C@]3(O)C(O)=C(C(N)=O)C(=O)[C@@H](N(C)C)C3CC1C2 (stereo not given in full),1,1,2,1,4,2,4,2,4,–
CC(C)C[C@H](N)C(=O)Nc1ccc2c(c1O)C(=O)C1=C(O)[C@]3(O)C(O)=C(C(N)=O)C(=O)[C@@H](N(C)C)C3[C@@H](O)C1[C@H]2C (stereo not given in full),1,0.5,1,–,4,1,16,0.5,2,2
CC(C)[C@H](N)C(=O)Nc1ccc2c(c1O)C(=O)C1=C(O)[C@]3(O)C(O)=C(C(N)=O)C(=O)[C@@H](N(C)C)C3[C@@H](O)C1[C@H]2C (stereo not given in full),2,0.5,2,1,8,2,32,1,4,8
C[C@H]1c2ccc(NC(=O)[C@@H](N)Cc3ccccc3)c(O)c2C(=O)C2=C(O)[C@]3(O)C(O)=C(C(N)=O)C(=O)[C@@H](N(C)C)C3[C@@H](O)C21 (stereo not given in full),1,0.5,4,1,–,2,8,0.25,–,4
C[C@H]1c2ccc(NC(=O)CN(C)C)c(O)c2C(=O)C2=C(O)[C@]3(O)C(O)=C(C(N)=O)C(=O)[C@@H](N(C)C)C3[C@@H](O)C21 (stereo not given in full),0.5,0.12,0.5,–,8,0.25,2,0.25,1,4
C[C@H]1c2ccc(NC(=O)[C@@H]3CCCN3)c(O)c2C(=O)C2=C(O)[C@]3(O)C(O)=C(C(N)=O)C(=O)[C@@H](N(C)C)C3[C@@H](O)C21 (stereo not given in full),4,1,2,1,8,2,16,2,4,–
CC[C@H](C)[C@H](N)C(=O)Nc1ccc2c(c1O)C(=O)C1=C(O)[C@]3(O)C(O)=C(C(N)=O)C(=O)[C@@H](N(C)C)C3[C@@H](O)C1[C@H]2C (stereo not given in full),1,0.25,1,0.5,4,1,16,1,2,2
C[C@H]1c2ccc(NC(=O)CNC(C)(C)C)c(O)c2C(=O)C2=C(O)[C@]3(O)C(O)=C(C(N)=O)C(=O)[C@@H](N(C)C)C3[C@@H](O)C21 (stereo not given in full),1,0.25,0.5,–,1,0.5,1,0.5,1,2
C[C@H]1c2ccc(NC(=O)[C@H](N)Cc3ccccc3)c(O)c2C(=O)C2=C(O)[C@]3(O)C(O)=C(C(N)=O)C(=O)[C@@H](N(C)C)C3[C@@H](O)C21 (stereo not given in full),8,1,4,1,–,2,16,0.5,–,16
C[C@H]1c2ccc(NC(=O)[C@@H](N)CC3CCCCC3)c(O)c2C(=O)C2=C(O)[C@]3(O)C(O)=C(C(N)=O)C(=O)[C@@H](N(C)C)C3[C@@H](O)C21 (stereo not given in full),8,0.5,4,2,8,4,8,1,8,2
